Here are results for eleven compounds from ChEMBL document CHEMBL1122079, “Tryptophan analogues. 1. Synthesis and antihypertensive activity of positional isomers” (1982).

Assay [1] relates to Rattus norvegicus. The assay is described as follows: Antihypertensive activity in renal hypertensive rats 1 hr after oral administration (10 mg/Kg). The class given is functional. The method, boiled down:
(§1)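 Renal hypertensive rats (5 or 10 per group), 10 mg/kg given orally. Systolic pressure measured indirectly by tail occluding cuff with pulse sensor, once before dosing as control and again at 1, 2, 4, 6 and 8 h. Values are changes in mean systolic pressure from control (mmHg). Significance of control vs posttreatment assessed by Wilcoxon's signed rank test (p < 0.05).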

Assay [2] deals with Rattus norvegicus. The assay is described as follows: Antihypertensive activity in renal hypertensive rats 2 hr after oral administration (10 mg/Kg). The class given is functional. The method, boiled down:
as §1

Assay [3] has as its system Felis catus. The assay is described as follows: Change in blood pressure in normotensive anesthetized cat. The class given is functional. The method, boiled down:
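Normotensive cats of either sex (2-4 kg) anesthetized with α-chloralose (80 mg/kg iv). Trachea, femoral artery and jugular vein cannulated. Compound given iv at 10 mg/kg, with 1 mg/kg iv used in one case. Mean blood pressure recorded by pressure transducer before and 30 min after dosing, reported as decrease in mmHg.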

Assay [4] has as its system Rattus norvegicus. The assay is described as follows: Antihypertensive activity in renal hypertensive rats 8 hr after oral administration (10 mg/Kg). The class given is functional. The method, boiled down:
as §1

In assay [5] the test system is Rattus norvegicus. The assay is described as follows: Antihypertensive activity in renal hypertensive rats 6 hr after oral administration (10 mg/Kg). The class given is functional. Put shortly: as §1
Assay [6] concerns Felis catus. The assay is described as follows: Control blood pressure in normotensive anesthetized cat at dose 10 mg/Kg iv.
Assay [7] concerns Rattus norvegicus. The assay is described as follows: Antihypertensive activity in renal hypertensive rats 4 hr after oral administration (10 mg/Kg). The class given is functional. The method, boiled down: as §1

As for `COc1ccc2[nH]cc(C(CN)C(=O)OC(C)C)c2c1.Cl` (configuration not stated), the BP in assay [1] is reported as 7 mmHg; in assay [2], -1 mmHg; in assay [3] it was -48 mmHg; in assay [4], 13 mmHg; in assay [5], 7 mmHg; in assay [7], 13 mmHg. Further, the “control BP” value in assay [6] is given as 181 mmHg.
For the compound `COC(=O)C(CN(C)C)c1c[nH]c2ccccc12` (configuration not stated), the BP is recorded as -2 mmHg in assay [1]; 0 mmHg in assay [2]; -35 mmHg in assay [3]; 1 mmHg in assay [4]; 11 mmHg in assay [5]; 2 mmHg in assay [7]. In addition, the “control BP” value in assay [6] was 145 mmHg.
On to `CCOC(=O)NCC(c1nnn[nH]1)c1c[nH]c2ccccc12` (configuration not stated), for which the BP is -10 mmHg in assay [1]; -6 mmHg in assay [2]; 5 mmHg in assay [3]; -15 mmHg in assay [4]; -17 mmHg in assay [5]; -24 mmHg in assay [7]. Further, the “control BP” value in assay [6] worked out at 155 mmHg.
Turning to `CCOC(=O)C(CNC(C)=O)c1cn(C(=O)OCC)c2ccc(OC)cc12` (configuration not stated), the BP was -15 mmHg in assay [1]; -12 mmHg in assay [2]; 0 mmHg in assay [3]; -14 mmHg in assay [4]; -20 mmHg in assay [5]; -21 mmHg in assay [7]. In addition, in assay [6], the “control BP” value is 195 mmHg.
Regarding `CCOC(=O)CC(c1nnn[nH]1)c1c[nH]c2ccc(OC)cc12` (configuration not stated), the BP in assay [1] is -16 mmHg; in assay [2] it was -21 mmHg; in assay [3], -11 mmHg; in assay [4], -11 mmHg; in assay [5], -16 mmHg; in assay [7], -25 mmHg. In assay [6], the “control BP” value turned out to be 136 mmHg.
Consider `CCOC(=O)NCC(c1nnn[nH]1)c1c[nH]c2ccc(OC)cc12` (configuration not stated), for which the BP was -2 mmHg in assay [1]; 2 mmHg in assay [2]; 5 mmHg in assay [3]; 0 mmHg in assay [4]; 2 mmHg in assay [5]; 0 mmHg in assay [7]. Further, in assay [6], the “control BP” value is on record as 160 mmHg.
For `COC(=O)CC(CN)c1c[nH]c2ccccc12` (configuration not stated), the BP is reported as -1 mmHg in assay [1]; -11 mmHg in assay [2]; -4 mmHg in assay [3]; -1 mmHg in assay [4]; -7 mmHg in assay [5]; 2 mmHg in assay [7]. For the same compound, the “control BP” value in assay [6] turned out to be 184 mmHg.
For the compound `CCOC(=O)CC(c1nnn[nH]1)c1c[nH]c2ccccc12` (configuration not stated), the BP in assay [1] is on record as -4 mmHg; in assay [2] it was -22 mmHg; in assay [3] it was 2 mmHg; in assay [4], -7 mmHg; in assay [5] it was -22 mmHg; in assay [7], -27 mmHg. Also, the “control BP” value in assay [6] turned out to be 168 mmHg.
With `COc1ccc2[nH]cc(C(CNC(C)=O)C(=O)O)c2c1` (configuration not stated), the BP in assay [1] was -16 mmHg; in assay [2], -18 mmHg; in assay [3] it was -14 mmHg; in assay [4], -8 mmHg; in assay [5], -28 mmHg; in assay [7], -24 mmHg. In assay [6], the “control BP” value stood at 154 mmHg.
Regarding `CCOC(=O)C(CNC(C)=O)c1cn(C(=O)OCC)c2cc(Cl)ccc12` (configuration not stated), the BP in assay [1] is -18 mmHg; in assay [2] it was -12 mmHg; in assay [3], -2 mmHg; in assay [4] it was -3 mmHg; in assay [5], -7 mmHg; in assay [7] it was -12 mmHg. Further, in assay [6], the “control BP” value came out at 165 mmHg.
Regarding `NCC(C(=O)O)c1c[nH]c2cc(Cl)ccc12` (configuration not stated), the BP is reported as -4 mmHg in assay [1]; -5 mmHg in assay [2]; -2 mmHg in assay [3]; -9 mmHg in assay [4]; -14 mmHg in assay [5]; -6 mmHg in assay [7]. Further, the “control BP” value in assay [6] was determined as 179 mmHg.
